Holding throughout (type): functional
The subject of one test is L1210. Nature of the test: Dose required to inhibit proliferation of L-1210 Cells by 50%. The note with it: Mus musculus, read-out: ID50 (the source's name). The method, boiled down: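 Inhibition of proliferation of murine leukemia L-1210 cells in exponential growth phase. ID50 is the dose inhibiting cell proliferation by 50%, given plus or minus standard deviation.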

The subject of test [1] is Vesicular stomatitis virus. Put plainly: Compound was tested for the concentration required to reduce vesicular stomatitis virus induced cytopathogenicity by 50% in HeLa cell cultures. A general note: Cytopathic effects are the visible damage that an infection or toxin causes in cultured cells.
Test [2] concerns Sindbis virus. Nature of the test: Compound was tested for the concentration required to reduce sindbis virus induced cytopathogenicity by 50% in Vero cell cultures.
The subject of test [3] is Vesicular stomatitis virus. Put plainly: Compound was tested for the concentration required to reduce vesicular stomatitis virus induced cytopathogenicity by 50% in primary rabbit kidney cell cultures.
Test [4] deals with Coxsackievirus B4. Put plainly: Compound was tested for the concentration required to reduce coxsackie virus B4 induced cytopathogenicity by 50% in Vero cell cultures. To be noted: Enterovirus B.
Test [5] concerns Vero. Nature of the test: Compound was tested for the concentration required to cause a microscopically detectable alteration in normal cell morphology in Vero cell cultures. To be noted: Chlorocebus sabaeus, read-out: Min cytotoxic concentration. The method, boiled down: (§1)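 Uninfected cell monolayers were run in parallel with the antiviral assays and exposed to compound for the same period as the infected cultures. The end point was the lowest concentration giving a microscopically detectable disruption of normal cell morphology.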

The subject of a further test is Poliovirus 1. Put plainly: Concentration required to reduce polio virus type 1 induced cytopathogenicity by 50% in HeLa cell cultures. To be noted: Enterovirus C.
Test [6] has as its system Mammalian orthoreovirus 1. Nature of the test: Compound was tested for the concentration required to reduce reovirus type 1 induced cytopathogenicity by 50% in Vero cell cultures.
In test [7] the test system is Human alphaherpesvirus 1. Put plainly: Compound was tested for the concentration required to reduce HSV-1 (KOS) induced cytopathogenicity by 50% in primary rabbit kidney cell cultures.
For test [8], the system named is Coxsackievirus B4. Nature of the test: Compound was tested for the concentration required to reduce coxsackie virus B4 induced cytopathogenicity by 50% in HeLa cell cultures. To be noted: Enterovirus B.
The species entered for test [9] is Oryctolagus cuniculus. Put plainly: Compound was tested for the concentration required to cause a microscopically detectable alteration in normal cell morphology in primary rabbit kidney cell cultures. To be noted: read-out: Min cytotoxic concentration. Summed up:
as §1

For test [10], the system named is Human respirovirus 3. Nature of the test: Compound was tested for the concentration required to reduce parainfluenza virus type 3 induced cytopathogenicity by 50% in Vero cell cultures.
In test [11] the test system is HeLa. Nature of the test: Compound was tested for the concentration required to cause a microscopically detectable alteration in normal cell morphology in HeLa cell cultures. The note with it: Homo sapiens, read-out: Min cytotoxic concentration. Summed up:
as §1

Test [12] deals with Human alphaherpesvirus 2. Nature of the test: Compound was tested for the concentration required to reduce HSV-2 (G) induced cytopathogenicity by 50% in primary rabbit kidney cell cultures.
The subject of test [13] is Coxsackievirus B4. Nature of the test: Concentration required to reduce coxsackie virus B4 induced cytopathogenicity by 50% in vero cell cultures. The note with it: Enterovirus B.
For test [14], the system named is Human respirovirus 3. Put plainly: Concentration required to reduce parainfluenza virus type 3 induced cytopathogenicity by 50% in vero cell cultures.
For test [15], the system named is Vero. Nature of the test: Concentration required to cause a microscopically detectable alteration in cell morphology in vero cell cultures. The note with it: Chlorocebus sabaeus, read-out: Min cytotoxic concentration. Summed up: as §1
Test [16] concerns Sindbis virus. Nature of the test: Concentration required to reduce sindbis virus induced cytopathogenicity by 50% in vero cell cultures.
Test [17] relates to Coxsackievirus B4. Put plainly: Concentration required to reduce coxsackie virus 4 induced cytopathogenicity by 50% in HeLa cell cultures. To be noted: Enterovirus B.
In test [18] the test system is Human alphaherpesvirus 1. Put plainly: Concentration required to reduce HSV-1 (KOS) induced cytopathogenicity by 50% in primary rabbit kidney cell cultures.
The subject of test [19] is Vesicular stomatitis virus. Put plainly: Concentration required to reduce vesicular stomatitis virus induced cytopathogenicity by 50% in HeLa cell cultures.
Test [20] deals with HeLa. Put plainly: Concentration required to cause a microscopically detectable alteration in cell morphology in HeLa cell cultures. The note with it: Homo sapiens, read-out: Min cytotoxic concentration. Summed up:
as §1

Test [21] relates to Human alphaherpesvirus 2. Put plainly: Concentration required to reduce HSV-2 (G) induced cytopathogenicity by 50% in primary rabbit kidney cell cultures.
In test [22] the test system is Vesicular stomatitis virus. Nature of the test: Concentration required to reduce vesicular stomatitis virus induced cytopathogenicity by 50% in primary rabbit kidney cell cultures.
Test [23] deals with Mammalian orthoreovirus 1. Nature of the test: Concentration required to reduce reovirus type 1 induced cytopathogenicity by 50% in vero cell cultures.
The species entered for test [24] is Oryctolagus cuniculus. Nature of the test: Concentration required to cause a microscopically detectable alteration in cell morphology in primary rabbit kidney cell cultures. The note with it: read-out: Min cytotoxic concentration. The method, boiled down:
as §1

Each structure is given as a SMILES string. Converted amounts (≈) assume the structure as drawn.

In the case of `Nc1ncnc2c1ncn2C[C@@H](O)CO`, the IC50 in the test with L1210 was determined as 170 µg/mL (≈ 813 µM). Besides, the MIC in test [1] is 10 µg/mL (≈ 47.8 µM); against Sindbis virus [2] it was greater than 400 µg/mL; in [3] it was 10 µg/mL (≈ 47.8 µM); with Coxsackievirus B4 [4] it was 400 µg/mL (≈ 1910 µM); against Poliovirus 1 it was greater than 400 µg/mL; in test [6] it was 70 µg/mL (≈ 335 µM). Moreover, the MIC in the test with Human alphaherpesvirus 1 [7] is greater than 400 µg/mL; against Coxsackievirus B4 [8] it was greater than 400 µg/mL; against Human respirovirus 3 [10], 20 µg/mL (≈ 95.6 µM); with Human alphaherpesvirus 2 [12], greater than 400 µg/mL. Besides, the results for the MCC in the test on Vero [5], in the test filed under Oryctolagus cuniculus [9] and in the test with HeLa [11] were greater than 400 µg/mL, no less than 400 µg/mL and greater than 400 µg/mL, respectively.
As for `Nc1ncnc2c1c(CCCO)cn2C1O[C@H](CO)[C@@H](O)[C@H]1O` (stereo partly drawn), the IC50 with L1210 was 1.28 µg/mL (≈ 3.95 µM). Further, the MIC was 7 µg/mL (≈ 21.6 µM) with Coxsackievirus B4 [13]; 2 µg/mL (≈ 6.17 µM) in the test on Human respirovirus 3 [14]; greater than 10 µg/mL with Sindbis virus [16]; 7 µg/mL (≈ 21.6 µM) against Coxsackievirus B4 [17]; 7 µg/mL (≈ 21.6 µM) in the test with Human alphaherpesvirus 1 [18]; 2 µg/mL (≈ 6.17 µM) in [19]. Also, the MIC is greater than 10 µg/mL against Human alphaherpesvirus 2 [21], 7 µg/mL (≈ 21.6 µM) with Poliovirus 1, 7 µg/mL (≈ 21.6 µM) in test [22] and 2 µg/mL (≈ 6.17 µM) in test [23]. Further, the MCC is 40 µg/mL in the test on Vero [15], 40 µg/mL in the test with HeLa [20] and greater than 40 µg/mL in the test filed under Oryctolagus cuniculus [24].
On to `NC(=O)c1cn([C@@H]2O[C@H](CO)[C@@H](O)[C@H]2O)c2ncnc(N)c12` [SANGIVAMYCIN], for which the IC50 in the test on L1210 came to 0.019 µg/mL (≈ 0.0614 µM). Moreover, the MIC against Coxsackievirus B4 [13] was 0.02 µg/mL (≈ 0.0647 µM); against Human respirovirus 3 [14] it was 0.02 µg/mL (≈ 0.0647 µM); with Sindbis virus [16] it was 0.2 µg/mL (≈ 0.647 µM); with Coxsackievirus B4 [17], greater than 0.04 µg/mL; in the test on Human alphaherpesvirus 1 [18] it was 0.07 µg/mL (≈ 0.226 µM); in test [19] it was 0.04 µg/mL (≈ 0.129 µM). Also, the MIC was 0.07 µg/mL (≈ 0.226 µM) with Human alphaherpesvirus 2 [21], 0.07 µg/mL (≈ 0.226 µM) in the test with Poliovirus 1, 0.02 µg/mL (≈ 0.0647 µM) in test [22] and greater than 0.1 µg/mL in [23]. For the same compound, the MCC in the test on Vero [15] is 0.4 µg/mL; with HeLa [20] it was 0.4 µg/mL; in the test filed under Oryctolagus cuniculus [24], greater than 10 µg/mL.
As to `N#C/C=C/c1cn(C2O[C@H](CO)[C@@H](O)[C@H]2O)c2ncnc(N)c12` (stereo partly drawn), the IC50 with L1210 turned out to be 1.36 µg/mL (≈ 4.29 µM). The MIC against Coxsackievirus B4 [13] was greater than 10 µg/mL; against Human respirovirus 3 [14] it was 7 µg/mL (≈ 22.1 µM); with Sindbis virus [16] it was greater than 40 µg/mL; against Coxsackievirus B4 [17], 1 µg/mL (≈ 3.15 µM); in the test on Human alphaherpesvirus 1 [18] it was 2 µg/mL (≈ 6.3 µM); in test [19], 0.4 µg/mL (≈ 1.26 µM). In addition, the MIC was determined as 20 µg/mL (≈ 63 µM) with Human alphaherpesvirus 2 [21], 4 µg/mL (≈ 12.6 µM) against Poliovirus 1, 20 µg/mL (≈ 63 µM) in [22] and 20 µg/mL (≈ 63 µM) in [23]. Further, the figures for the MCC with Vero [15], in the test with HeLa [20] and in the test listed under Oryctolagus cuniculus [24] were 100 µg/mL, 4 µg/mL and 100 µg/mL, respectively.
As to `Nc1ncnc2c1ccn2[C@@H]1O[C@H](CO)[C@@H](O)[C@H]1O` [TUBERCIDIN], the IC50 in the test with L1210 was found to be 0.04 µg/mL (≈ 0.15 µM). Moreover, the MIC in the test with Coxsackievirus B4 [13] amounted to 0.2 µg/mL (≈ 0.751 µM); against Human respirovirus 3 [14] it was 0.07 µg/mL (≈ 0.263 µM); against Sindbis virus [16], 0.2 µg/mL (≈ 0.751 µM); against Coxsackievirus B4 [17], 0.2 µg/mL (≈ 0.751 µM); against Human alphaherpesvirus 1 [18], 0.07 µg/mL (≈ 0.263 µM); in test [19], 0.007 µg/mL (≈ 0.0263 µM). Further, the MIC worked out at 0.2 µg/mL (≈ 0.751 µM) with Human alphaherpesvirus 2 [21], 0.007 µg/mL (≈ 0.0263 µM) against Poliovirus 1, 0.007 µg/mL (≈ 0.0263 µM) in test [22] and 0.07 µg/mL (≈ 0.263 µM) in [23]. For the same compound, the MCC in the test on Vero [15], with HeLa [20] and in the test listed under Oryctolagus cuniculus [24] was 0.4 µg/mL in each case.
Turning to `Nc1ncnc2c1c(Br)c(Br)n2C1O[C@H](CO)[C@@H](O)[C@H]1O` (stereo partly drawn), in the test with L1210, the IC50 is 2.31 µg/mL (≈ 5.45 µM). In addition, the MIC with Coxsackievirus B4 [13] is 10 µg/mL (≈ 23.6 µM); against Human respirovirus 3 [14] it was greater than 10 µg/mL; against Sindbis virus [16], greater than 10 µg/mL; with Coxsackievirus B4 [17] it was greater than 10 µg/mL; in the test on Human alphaherpesvirus 1 [18], greater than 100 µg/mL; in test [19], greater than 10 µg/mL. Besides, the MIC is greater than 40 µg/mL with Human alphaherpesvirus 2 [21], greater than 10 µg/mL against Poliovirus 1, greater than 40 µg/mL in [22] and 10 µg/mL (≈ 23.6 µM) in [23]. The MCC with Vero [15] was 40 µg/mL; with HeLa [20], 40 µg/mL; in the test filed under Oryctolagus cuniculus [24], 100 µg/mL.
On to `NC(=O)c1ncn([C@@H]2O[C@H](CO)[C@@H](O)[C@H]2O)n1` [RIBAVIRIN], for which the IC50 with L1210 was 3.18 µg/mL (≈ 13 µM). Also, the MIC against Coxsackievirus B4 [13] is greater than 400 µg/mL; in the test on Human respirovirus 3 [14] it was 20 µg/mL (≈ 81.9 µM); against Sindbis virus [16], 150 µg/mL (≈ 614 µM); in the test on Coxsackievirus B4 [17] it was 20 µg/mL (≈ 81.9 µM); in the test on Human alphaherpesvirus 1 [18], greater than 400 µg/mL; in test [19] it was 4 µg/mL (≈ 16.4 µM). In addition, the MIC in the test with Human alphaherpesvirus 2 [21] is greater than 400 µg/mL; against Poliovirus 1, 7 µg/mL (≈ 28.7 µM); in [22], 70 µg/mL (≈ 287 µM); in [23] it was 20 µg/mL (≈ 81.9 µM). Moreover, the MCC with Vero [15], in the test on HeLa [20] and in the test filed under Oryctolagus cuniculus [24] was greater than 400 µg/mL throughout.
